Eight molecules from ChEMBL document CHEMBL2380301, “Chemotherapy of leishmaniasis. Part XII: design, synthesis and bioevaluation of novel triazole integrated phenyl heteroterpenoids as antileishmanial agents” (Bioorg Med Chem Lett, 2013) can be followed below.

The nature of series [1]: Cytotoxicity against african green monkey Vero cells after 72 hrs by MTT assay. Format: cell-based. To be noted: chlorocebus sabaeus. In short, it runs like this: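 Vero monkey kidney […] were exposed to compounds for 72 h, and viable cells were detected with MTT by a modified Mosmann method. CC50 is the mean of two independent experiments.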
Series [2] in a line: Selectivity index, ratio of CC50 for african green monkey Vero cells to IC50 for amastigotes of Leishmania donovani. Format: functional. The procedure, abridged: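 Ratio of CC50 on Vero cells (72 h MTT) to IC50 on intramacrophage L. donovani amastigotes in luciferase-expressing J-774A.1 infections (72 h). Both values are means of two independent experiments.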
Series [3] concerns Leishmania donovani. In words: Antileishmanial activity against amastigotes of Leishmania donovani assessed as inhibition of parasite growth after 72 hrs by luciferase reporter assay. Format: functional, organism-based. In short, it runs like this:
(§1)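 J-774A.1 murine macrophages (4 × 10³/well) were seeded and grown 24 h, then infected with luciferase-transfected L. donovani promastigotes (4 × 10⁴/well) that transformed intracellularly into amastigotes. Compounds at […] were added for 72 h. After supernatant removal, cells were taken up in PBS with Steady-Glo and luminescence read. Inhibition was calculated against untreated controls. IC50 is the mean of two independent experiments.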

The subject of series [4] is Leishmania donovani. Briefly: Antileishmanial activity against amastigotes of Leishmania donovani assessed as inhibition of parasite growth at 40 uM after 72 hrs by luciferase reporter assay. Format: functional. In short, it runs like this: as §1
Series [5] relates to Leishmania donovani. Briefly: Antileishmanial activity against Leishmania donovani infected in golden hamster assessed as inhibition of parasite multiplication at 50 mg/kg, ip qd for 5 days measured on day 7. Format: functional. To be noted: route intraperitoneal. The procedure, abridged: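 Inbred golden hamsters of either sex, 40–45 g, infected intracardiacally with 1 × 10⁷ L. donovani amastigotes per animal. Dosing was 50 mg/kg ip for 5 days. Biopsies were taken on day 7 after the last dose and amastigotes counted by Giemsa staining. Counts were compared between treated and untreated animals and with the initial count in treated animals, and expressed as per cent inhibition.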

Regarding `CC1=CCCC(C)(C)C1/C=C/C1=NN(c2ccc(F)cc2)C(c2ccc(-n3cncn3)cc2)C1` (centres undefined), the CC50 at 72 h in series [1] was 72.2 µM. Besides, in series [2], the “Ratio CC50/IC50” value is 4. Further, in the series with Leishmania donovani [3], the IC50 came out at 16.9 µM. The inhibition at 40 µM in the series on Leishmania donovani [4] was 90.5%.

In series [1], `CCCCCCCCCCCCCCCCOP(=O)([O-])OCC[N+](C)(C)C` [MILTEFOSINE] yielded a CC50 at 72 h of 54.7 µM. In addition, in series [2], the “Ratio CC50/IC50” value was determined as 6. Further, the IC50 in the series with Leishmania donovani [3] was found to be 8.6 µM. Further, the inhibition at 40 µM with Leishmania donovani [4] worked out at 100%.

Molecule `CC1=C(/C=C/C2=NN(c3ccccc3)C(c3ccc(-n4cncn4)cc3)C2)C(C)(C)CCC1` (centres undefined) showed a CC50 at 72 h in series [1] of 112 µM. For the same molecule, the inhibition in vivo at 50 mg/kg in the series on Leishmania donovani [5] turned out to be 79%. Moreover, in series [2], the “Ratio CC50/IC50” value is listed as 18. Also, in the series on Leishmania donovani [3], the half-maximal inhibitory concentration (IC50) stood at 6.4 µM. For the same molecule, the inhibition at 40 µM in the series on Leishmania donovani [4] is 100%.

As to `CC1=C(/C=C/C(=O)/C=C/c2ccc(-n3cncn3)cc2)C(C)(C)CCC1`, the CC50 at 72 h in series [1] came out at 72.4 µM. The “Ratio CC50/IC50” value in series [2] was 5. Also, the IC50 in the series on Leishmania donovani [3] is 15.3 µM. Further, the inhibition at 40 µM with Leishmania donovani [4] stood at 100%.

In turn, `CC1=CCCC(C)(C)C1/C=C/C(=O)/C=C/c1ccc(-n2cncn2)cc1` (centres undefined) registered a CC50 at 72 h in series [1] of 38.5 µM. The “Ratio CC50/IC50” value in series [2] worked out at 3. In addition, the IC50 in the series with Leishmania donovani [3] worked out at 11.6 µM. Further, the inhibition at 40 µM with Leishmania donovani [4] turned out to be 98.2%.

In series [1], `Clc1ccc(COC(Cn2ccnc2)c2ccc(Cl)cc2Cl)c(Cl)c1` (centres undefined) [MICONAZOLE] had a CC50 at 72 h of 37.4 µM. Moreover, the “Ratio CC50/IC50” value in series [2] stood at 7. In the series with Leishmania donovani [3], the half-inhibitory concentration (IC50) worked out at 5.4 µM. In addition, in the series on Leishmania donovani [4], the inhibition at 40 µM is 100%.

Take `CC1=CCCC(C)(C)C1/C=C/C1=NN(c2ccccc2)C(c2ccc(-n3cncn3)cc2)C1` (centres undefined): in series [1], half-maximal cytotoxicity (CC50 at 72 h) was put at 296 µM. The inhibition in vivo at 50 mg/kg with Leishmania donovani [5] came out at 58%. In addition, in series [2], the “Ratio CC50/IC50” value amounted to 32. Moreover, in the series with Leishmania donovani [3], the IC50 is 9.2 µM. The inhibition at 40 µM in the series with Leishmania donovani [4] turned out to be 98%.

`CC1=C(/C=C/C2=NN(c3ccc(F)cc3)C(c3ccc(-n4cncn4)cc3)C2)C(C)(C)CCC1` (centres undefined) yielded a CC50 at 72 h in series [1] of 58.6 µM. Further, in series [2], the “Ratio CC50/IC50” value is reported as 5. Further, the half-maximal inhibitory concentration (IC50) in the series with Leishmania donovani [3] is 12.4 µM. Further, in the series with Leishmania donovani [4], the inhibition at 40 µM was found to be 98.7%.
